Test results reported in article PMC6926016 (Proceedings of the National Academy of Sciences of the …, 2019).

Legend:
Format in all cases: cell-based
Settings in all cases: Ca2+ assay
[1] = target: guinea pig TRPA1 (Cavia porcellus, UniProt H0VJD1); test: Calcium influx assay, guinea pig TRPA1
Method in brief: (§1)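 TRPA1 orthologue cDNAs in pcDNA3.1 Hygro, transiently transfected, each construct tested in at least 2 independent transfections. Fluorescence Ca2+ influx (RFU) read in Hanks balanced salt solution with 1.26 mM Ca2+ and 1.0 mM Mg2+.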

[2] = system: chicken TRPA1; test: Calcium influx assay, chicken TRPA1
Method in brief: as §1

[3] = target: dog TRPA1 (Canis lupus familiaris, UniProt A0A8I3Q1Q7); test: Calcium influx assay, dog TRPA1
Method in brief: as §1

[4] = target: rat TRPA1 (Rattus norvegicus, UniProt Q6RI86); test: Calcium influx assay, rat TRPA1
Method in brief: as §1

[5] = target: human TRPA1 (Homo sapiens, UniProt O75762); test: Calcium influx assay in HEK-293F cells transiently expressing human TRPA1
Sequence of human TRPA1 (O75762 whole entry): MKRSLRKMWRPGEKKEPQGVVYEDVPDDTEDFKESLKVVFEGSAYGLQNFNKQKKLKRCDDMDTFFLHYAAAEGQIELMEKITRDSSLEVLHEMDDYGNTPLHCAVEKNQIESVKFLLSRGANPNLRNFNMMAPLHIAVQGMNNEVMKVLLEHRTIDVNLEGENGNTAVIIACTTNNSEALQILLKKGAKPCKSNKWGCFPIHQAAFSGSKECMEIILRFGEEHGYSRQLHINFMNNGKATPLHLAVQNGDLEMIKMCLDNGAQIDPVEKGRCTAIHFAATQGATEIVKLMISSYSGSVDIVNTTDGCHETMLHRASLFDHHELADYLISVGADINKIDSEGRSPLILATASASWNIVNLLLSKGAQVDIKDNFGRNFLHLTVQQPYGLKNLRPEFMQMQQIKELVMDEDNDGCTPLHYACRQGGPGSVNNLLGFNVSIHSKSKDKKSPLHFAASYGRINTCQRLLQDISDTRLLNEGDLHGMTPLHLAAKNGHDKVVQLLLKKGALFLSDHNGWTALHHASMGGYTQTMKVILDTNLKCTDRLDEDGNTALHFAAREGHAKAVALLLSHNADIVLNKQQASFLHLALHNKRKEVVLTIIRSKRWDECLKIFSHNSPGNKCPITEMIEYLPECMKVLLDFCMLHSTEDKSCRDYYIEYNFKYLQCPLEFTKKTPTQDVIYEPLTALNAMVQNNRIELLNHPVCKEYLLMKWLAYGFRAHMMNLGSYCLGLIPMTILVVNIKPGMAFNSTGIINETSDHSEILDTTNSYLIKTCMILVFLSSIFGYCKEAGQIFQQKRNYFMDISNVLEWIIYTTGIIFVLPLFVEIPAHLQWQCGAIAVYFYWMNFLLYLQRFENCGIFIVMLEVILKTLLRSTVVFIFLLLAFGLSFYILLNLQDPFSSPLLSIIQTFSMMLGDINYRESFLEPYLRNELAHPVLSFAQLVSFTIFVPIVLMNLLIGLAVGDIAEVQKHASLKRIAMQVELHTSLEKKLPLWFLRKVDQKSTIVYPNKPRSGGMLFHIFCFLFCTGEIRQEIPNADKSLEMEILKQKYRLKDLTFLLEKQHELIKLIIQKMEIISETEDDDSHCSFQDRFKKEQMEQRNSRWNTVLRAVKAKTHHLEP

Sequence of guinea pig TRPA1 (H0VJD1 1-991): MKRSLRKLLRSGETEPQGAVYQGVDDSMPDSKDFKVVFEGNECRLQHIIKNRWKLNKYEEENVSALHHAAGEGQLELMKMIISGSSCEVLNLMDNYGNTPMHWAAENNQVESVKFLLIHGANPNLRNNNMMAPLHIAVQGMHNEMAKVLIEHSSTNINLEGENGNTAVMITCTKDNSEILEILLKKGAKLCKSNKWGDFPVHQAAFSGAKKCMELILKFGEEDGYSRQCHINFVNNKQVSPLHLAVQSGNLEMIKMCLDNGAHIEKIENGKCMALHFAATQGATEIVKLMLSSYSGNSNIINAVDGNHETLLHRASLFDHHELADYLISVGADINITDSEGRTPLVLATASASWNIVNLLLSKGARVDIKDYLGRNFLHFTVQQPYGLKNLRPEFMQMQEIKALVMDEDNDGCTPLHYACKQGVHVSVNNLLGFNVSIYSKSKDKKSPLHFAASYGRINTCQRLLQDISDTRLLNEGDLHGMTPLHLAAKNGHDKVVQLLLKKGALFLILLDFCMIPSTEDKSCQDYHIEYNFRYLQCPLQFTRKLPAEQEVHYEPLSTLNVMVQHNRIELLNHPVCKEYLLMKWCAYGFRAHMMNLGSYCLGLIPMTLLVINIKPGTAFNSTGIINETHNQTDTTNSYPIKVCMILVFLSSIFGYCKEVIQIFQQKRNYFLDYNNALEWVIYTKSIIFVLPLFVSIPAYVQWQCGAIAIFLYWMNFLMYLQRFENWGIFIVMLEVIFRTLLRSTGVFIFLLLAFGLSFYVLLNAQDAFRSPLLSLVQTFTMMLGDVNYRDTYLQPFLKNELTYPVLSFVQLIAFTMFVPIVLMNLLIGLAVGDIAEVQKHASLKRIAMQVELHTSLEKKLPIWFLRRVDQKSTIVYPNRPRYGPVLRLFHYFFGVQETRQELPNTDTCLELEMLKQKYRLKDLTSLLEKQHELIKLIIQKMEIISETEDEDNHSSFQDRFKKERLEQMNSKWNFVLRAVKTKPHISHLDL
Sequence of dog TRPA1 (A0A8I3Q1Q7 1-1118): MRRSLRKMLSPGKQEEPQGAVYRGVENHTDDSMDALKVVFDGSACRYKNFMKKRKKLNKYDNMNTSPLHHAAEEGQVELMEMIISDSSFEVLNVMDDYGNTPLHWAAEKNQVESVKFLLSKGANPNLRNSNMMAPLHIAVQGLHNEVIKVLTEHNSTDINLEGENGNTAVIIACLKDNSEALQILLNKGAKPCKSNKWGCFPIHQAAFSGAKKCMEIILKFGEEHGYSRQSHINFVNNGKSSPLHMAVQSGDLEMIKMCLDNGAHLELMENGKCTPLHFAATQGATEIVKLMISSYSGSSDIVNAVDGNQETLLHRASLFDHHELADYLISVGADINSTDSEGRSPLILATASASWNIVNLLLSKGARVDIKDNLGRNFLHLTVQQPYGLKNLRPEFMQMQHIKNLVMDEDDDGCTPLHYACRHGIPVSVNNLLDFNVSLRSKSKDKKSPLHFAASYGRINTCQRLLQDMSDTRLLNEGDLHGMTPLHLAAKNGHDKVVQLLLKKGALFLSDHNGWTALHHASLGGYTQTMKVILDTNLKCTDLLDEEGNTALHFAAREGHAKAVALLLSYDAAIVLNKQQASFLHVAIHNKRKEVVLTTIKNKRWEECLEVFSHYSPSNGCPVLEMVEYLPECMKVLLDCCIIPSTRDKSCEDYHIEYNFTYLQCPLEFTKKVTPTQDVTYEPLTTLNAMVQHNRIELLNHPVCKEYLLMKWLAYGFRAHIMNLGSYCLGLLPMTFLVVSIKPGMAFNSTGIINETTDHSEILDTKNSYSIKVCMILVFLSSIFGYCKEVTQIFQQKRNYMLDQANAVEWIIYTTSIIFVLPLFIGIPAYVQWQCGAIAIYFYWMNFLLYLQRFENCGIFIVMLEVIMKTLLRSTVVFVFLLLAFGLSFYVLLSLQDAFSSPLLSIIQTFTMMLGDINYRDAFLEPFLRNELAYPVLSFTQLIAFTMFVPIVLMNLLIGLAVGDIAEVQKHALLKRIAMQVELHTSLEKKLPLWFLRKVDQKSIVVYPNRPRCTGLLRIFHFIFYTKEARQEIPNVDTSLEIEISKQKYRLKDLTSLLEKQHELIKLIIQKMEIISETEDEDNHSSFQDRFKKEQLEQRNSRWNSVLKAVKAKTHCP
Sequence of rat TRPA1 (Q6RI86 whole entry): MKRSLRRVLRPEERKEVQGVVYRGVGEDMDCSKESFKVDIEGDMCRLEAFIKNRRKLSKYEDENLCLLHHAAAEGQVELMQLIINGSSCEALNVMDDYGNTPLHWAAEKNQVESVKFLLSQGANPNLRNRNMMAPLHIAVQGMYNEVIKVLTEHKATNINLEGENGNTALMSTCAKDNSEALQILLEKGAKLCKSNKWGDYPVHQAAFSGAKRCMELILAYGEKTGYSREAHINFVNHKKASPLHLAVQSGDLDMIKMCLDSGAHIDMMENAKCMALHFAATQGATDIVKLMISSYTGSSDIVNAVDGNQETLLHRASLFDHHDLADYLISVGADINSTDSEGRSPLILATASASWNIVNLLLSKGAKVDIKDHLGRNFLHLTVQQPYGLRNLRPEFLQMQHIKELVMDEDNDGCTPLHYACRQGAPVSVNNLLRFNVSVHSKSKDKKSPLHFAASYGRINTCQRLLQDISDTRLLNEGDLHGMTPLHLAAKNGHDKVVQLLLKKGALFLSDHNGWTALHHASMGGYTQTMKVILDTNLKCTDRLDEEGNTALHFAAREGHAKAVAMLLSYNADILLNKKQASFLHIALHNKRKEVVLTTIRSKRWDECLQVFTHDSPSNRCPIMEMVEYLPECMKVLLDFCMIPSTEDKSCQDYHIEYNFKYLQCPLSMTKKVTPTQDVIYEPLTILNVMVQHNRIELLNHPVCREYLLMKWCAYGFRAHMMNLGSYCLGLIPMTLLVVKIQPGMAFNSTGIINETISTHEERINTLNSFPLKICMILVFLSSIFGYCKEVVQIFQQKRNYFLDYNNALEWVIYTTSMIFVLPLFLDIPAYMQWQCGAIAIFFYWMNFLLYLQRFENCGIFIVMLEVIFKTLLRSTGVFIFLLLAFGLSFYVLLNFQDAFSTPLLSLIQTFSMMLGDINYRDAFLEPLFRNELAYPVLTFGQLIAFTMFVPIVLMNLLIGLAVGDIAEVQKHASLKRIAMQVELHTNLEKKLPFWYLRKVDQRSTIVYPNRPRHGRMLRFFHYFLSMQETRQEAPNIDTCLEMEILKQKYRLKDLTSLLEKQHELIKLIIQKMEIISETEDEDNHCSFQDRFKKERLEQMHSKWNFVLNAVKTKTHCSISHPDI

C=CCN=C=S [AITC, allyl isothiocyanate]
robust response: activation of guinea pig TRPA1 [1] | activation of chicken TRPA1 [2] | activation of dog TRPA1 [3] | activation of rat TRPA1 [4] | activation of human TRPA1 ([5]; species comparison)
1.4: Hill slope ([5]; concentration-response, human TRPA1)
